# Test results: ChEMBL document CHEMBL1949612, “Design, synthesis, and functionalization of dimeric peptides targeting chemokine receptor CXCR4” (J Med Chem, 2011)
# *1 amine or outer side, *2 acyl side, *3 side chain or, on linkers, in order; H or OH if unused. Where a SMILES comes first, the peptide text is derived from it. Bridges are numbered along the chain shown (N, C = ends). Roman numbers before positions name the chains, in order. [ ]: non-standard residue; d: D form. The star is where a group is joined. C16 diacid = O=C(O)CCCCCCCCCCCCCCC(=O)*; Sebacoyl = O=C(CCCCCCCCC(=O)[*:2])[*:1]; 2Nal = N[C@@H](Cc1ccc2ccccc2c1)C(=O)O; Suberoyl = O=C(CCCCCCC(=O)[*:2])[*:1]; Adipoyl = O=C(CCCCC(=O)[*:2])[*:1]; Glutaryl = O=C(CCCC(=O)[*:2])[*:1]; dNMeOrn = CN[C@H](CCCN)C(=O)O; Suc = O=C(CCC(=O)[*:2])[*:1]
# Biological target: C-X-C chemokine receptor type 4 (Homo sapiens, UniProt P61073)
# Sequence (P61073 whole entry): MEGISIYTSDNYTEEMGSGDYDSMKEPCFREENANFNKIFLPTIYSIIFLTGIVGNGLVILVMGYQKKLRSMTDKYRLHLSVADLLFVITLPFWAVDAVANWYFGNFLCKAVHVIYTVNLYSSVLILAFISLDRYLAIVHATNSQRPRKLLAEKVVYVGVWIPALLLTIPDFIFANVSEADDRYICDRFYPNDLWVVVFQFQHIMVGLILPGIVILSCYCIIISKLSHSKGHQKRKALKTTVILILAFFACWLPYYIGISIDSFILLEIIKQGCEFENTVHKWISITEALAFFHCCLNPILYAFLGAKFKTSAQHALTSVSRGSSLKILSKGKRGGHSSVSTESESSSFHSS
# Test: Displacement of [125I]-CPCR4 from CXCR4 receptor in human Jurkat cells after 2 hrs by gamma counting
# Type: cell-based
# How it was run: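 Whole Jurkat cells (400000 per tube) in PBS/0.2% BSA were incubated with ~0.1 nM (3.1 kBq) 125I-CPCR4 and test peptide at 10^-11 to 10^-5 M, shaken 2 h at RT. Nonspecific binding was taken with 1 μM unlabeled CPCR4. Cells were pelleted, washed twice with cold PBS, and bound activity was counted. Runs were done in triplicate, repeated 2–3 times. IC50 was fitted by nonlinear regression.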
row,Structure (SMILES),IC50 [nM]
1,CN1C(=O)[C@@H](Cc2ccc(O)cc2)NC(=O)CNC(=O)[C@H](Cc2ccc3ccccc3c2)NC(=O)[C@H](CCCNC(=N)N)NC(=O)[C@H]1CCCNC(=O)CCC(=O)NCCC[C@@H]1C(=O)N[C@@H](CCCNC(=N)N)C(=O)N[C@@H](Cc2ccc3ccccc3c2)C(=O)NCC(=O)N[C@H](Cc2ccc(O)cc2)C(=O)N1C (I: cyclo([2Nal]G[dY][dNMeOrn]R) / II: cyclo([2Nal]G[dY][dNMeOrn]R); linker I:4-II:4 via Suc),12
2,CN1C(=O)[C@@H](Cc2ccc(O)cc2)NC(=O)CNC(=O)[C@H](Cc2ccc3ccccc3c2)NC(=O)[C@H](CCCN=C(N)N)NC(=O)[C@H]1CCCNC(=O)CCCCC(=O)NCCC[C@@H]1C(=O)N[C@@H](CCCN=C(N)N)C(=O)N[C@@H](Cc2ccc3ccccc3c2)C(=O)NCC(=O)N[C@H](Cc2ccc(O)cc2)C(=O)N1C (I: cyclo([2Nal]G[dY][dNMeOrn]R) / II: cyclo([2Nal]G[dY][dNMeOrn]R); linker I:4-II:4 via Adipoyl),4
3,CN1C(=O)[C@@H](Cc2ccc(O)cc2)NC(=O)CNC(=O)[C@H](Cc2ccc3ccccc3c2)NC(=O)[C@H](CCCNC(=N)N)NC(=O)[C@H]1CCCNC(=O)CNC(=O)CCC(=O)NCC(=O)NCCC[C@@H]1C(=O)N[C@@H](CCCNC(=N)N)C(=O)N[C@@H](Cc2ccc3ccccc3c2)C(=O)NCC(=O)N[C@H](Cc2ccc(O)cc2)C(=O)N1C,6
4,CC(=O)NCCC[C@@H]1C(=O)N[C@@H](CCCNC(N)=O)C(=O)N[C@@H](Cc2ccc3ccccc3c2)C(=O)NCC(=O)N[C@H](Cc2ccc(O)cc2)C(=O)N1C,1000
5,CN1C(=O)[C@@H](Cc2ccc(O)cc2)NC(=O)CNC(=O)[C@H](Cc2ccc3ccccc3c2)NC(=O)[C@H](CCCNC(=N)N)NC(=O)[C@H]1CCCNC(=O)CNC(=O)C[C@H](NC(=O)CCCCCNC(=O)CN1CCN(CC(=O)O)CCN(CC(=O)O)CCN(CC(=O)O)CC1)C(=O)NCC(=O)NCCC[C@@H]1C(=O)N[C@@H](CCCNC(=N)N)C(=O)N[C@@H](Cc2ccc3ccccc3c2)C(=O)NCC(=O)N[C@H](Cc2ccc(O)cc2)C(=O)N1C,39
6,CN1C(=O)[C@@H](Cc2ccc(O)cc2)NC(=O)CNC(=O)[C@H](Cc2ccc3ccccc3c2)NC(=O)[C@H](CCCN=C(N)N)NC(=O)[C@H]1CCCNC(=O)CCCCCCCCC(=O)NCCC[C@@H]1C(=O)N[C@@H](CCCN=C(N)N)C(=O)N[C@@H](Cc2ccc3ccccc3c2)C(=O)NCC(=O)N[C@H](Cc2ccc(O)cc2)C(=O)N1C (I: cyclo([2Nal]G[dY][dNMeOrn]R) / II: cyclo([2Nal]G[dY][dNMeOrn]R); linker I:4-II:4 via Sebacoyl),2
7,CC(=O)NCCC[C@@H]1C(=O)N[C@@H](CCCNC(=N)N)C(=O)N[C@@H](Cc2ccc3ccccc3c2)C(=O)NCC(=O)N[C@H](Cc2ccc(O)cc2)C(=O)N1C,60
8,CN1C(=O)[C@@H](Cc2ccc(O)cc2)NC(=O)CNC(=O)[C@H](Cc2ccc3ccccc3c2)NC(=O)[C@H](CCCNC(=N)N)NC(=O)[C@H]1CCCN,6
9,CN1C(=O)[C@@H](Cc2ccc(O)cc2)NC(=O)CNC(=O)[C@H](Cc2ccc3ccccc3c2)NC(=O)[C@H](CCCN=C(N)N)NC(=O)[C@H]1CCCNC(=O)CNC(=O)CC(=O)NCC(=O)NCCC[C@@H]1C(=O)N[C@@H](CCCN=C(N)N)C(=O)N[C@@H](Cc2ccc3ccccc3c2)C(=O)NCC(=O)N[C@H](Cc2ccc(O)cc2)C(=O)N1C,8
10,CN1C(=O)[C@@H](Cc2ccc(O)cc2)NC(=O)CNC(=O)[C@H](Cc2ccc3ccccc3c2)NC(=O)[C@H](CCCN=C(N)N)NC(=O)[C@H]1CCCNC(=O)CNC(=O)CC(CC(=O)NCC(=O)NCCC[C@@H]1C(=O)N[C@@H](CCCN=C(N)N)C(=O)N[C@@H](Cc2ccc3ccccc3c2)C(=O)NCC(=O)N[C@H](Cc2ccc(O)cc2)C(=O)N1C)NC(=O)CCCCCNC(=O)CN1CCN(CC(=O)O)CCN(CC(=O)O)CCN(CC(=O)O)CC1,17
11,CN1C(=O)[C@@H](Cc2ccc(O)cc2)NC(=O)CNC(=O)[C@H](Cc2ccc3ccccc3c2)NC(=O)[C@H](CCCNC(=N)N)NC(=O)[C@H]1CCCNC(=O)CC(CC(=O)NCCC[C@@H]1C(=O)N[C@@H](CCCNC(=N)N)C(=O)N[C@@H](Cc2ccc3ccccc3c2)C(=O)NCC(=O)N[C@H](Cc2ccc(O)cc2)C(=O)N1C)NC(=O)CCCCCNC(=O)CN1CCN(CC(=O)O)CCN(CC(=O)O)CCN(CC(=O)O)CC1 (stereo partly drawn),31
12,CN1C(=O)[C@@H](Cc2ccc(O)cc2)NC(=O)CNC(=O)[C@H](Cc2ccc3ccccc3c2)NC(=O)[C@H](CCCNC(=N)N)NC(=O)[C@H]1CCCNC(=O)CCCCCCC(=O)NCCC[C@@H]1C(=O)N[C@@H](CCCNC(=N)N)C(=O)N[C@@H](Cc2ccc3ccccc3c2)C(=O)NCC(=O)N[C@H](Cc2ccc(O)cc2)C(=O)N1C (I: cyclo([2Nal]G[dY][dNMeOrn]R) / II: cyclo([2Nal]G[dY][dNMeOrn]R); linker I:4-II:4 via Suberoyl),3
13,CN1C(=O)[C@@H](Cc2ccc(O)cc2)NC(=O)CNC(=O)[C@H](Cc2ccc3ccccc3c2)NC(=O)[C@H](CCCNC(=N)N)NC(=O)[C@H]1CCCNC(=O)CCCC(=O)NCCC[C@@H]1C(=O)N[C@@H](CCCNC(=N)N)C(=O)N[C@@H](Cc2ccc3ccccc3c2)C(=O)NCC(=O)N[C@H](Cc2ccc(O)cc2)C(=O)N1C (I: cyclo([2Nal]G[dY][dNMeOrn]R) / II: cyclo([2Nal]G[dY][dNMeOrn]R); linker I:4-II:4 via Glutaryl),4
14,CN1C(=O)[C@@H](Cc2ccc(O)cc2)NC(=O)CNC(=O)[C@H](Cc2ccc3ccccc3c2)NC(=O)[C@H](CCCNC(=N)N)NC(=O)[C@H]1CCCNC(=O)CCCCCCCCCCCCCCC(=O)NCCC[C@@H]1C(=O)N[C@@H](CCCNC(=N)N)C(=O)N[C@@H](Cc2ccc3ccccc3c2)C(=O)NCC(=O)N[C@H](Cc2ccc(O)cc2)C(=O)N1C (I: cyclo([2Nal]G[dY][dNMeOrn]R) / II: cyclo([2Nal]G[dY][dNMeOrn]R); linker I:4-II:4 via C16 diacid),33
15,CN1C(=O)[C@@H](Cc2ccc(O)cc2)NC(=O)CNC(=O)[C@H](Cc2ccc3ccccc3c2)NC(=O)[C@H](CCCNC(=N)N)NC(=O)[C@H]1CCCNC(=O)CNC(=O)CCCC(=O)NCC(=O)NCCC[C@@H]1C(=O)N[C@@H](CCCNC(=N)N)C(=O)N[C@@H](Cc2ccc3ccccc3c2)C(=O)NCC(=O)N[C@H](Cc2ccc(O)cc2)C(=O)N1C,14
16,CN1C(=O)[C@@H](Cc2ccc(O)cc2)NC(=O)CNC(=O)[C@H](Cc2ccc3ccccc3c2)NC(=O)[C@H](CCCN=C(N)N)NC(=O)[C@H]1CCCNC(=O)CCCC(=O)NCCC[C@@H]1C(=O)N[C@@H](CCCNC(N)=O)C(=O)N[C@@H](Cc2ccc3ccccc3c2)C(=O)NCC(=O)N[C@H](Cc2ccc(O)cc2)C(=O)N1C,19
17,CN1C(=O)[C@@H](Cc2ccc(O)cc2)NC(=O)CNC(=O)[C@H](Cc2ccc3ccccc3c2)NC(=O)[C@H](CCCNC(=N)N)NC(=O)[C@H]1CCCNC(=O)C[C@H](NC(=O)CCCCCNC(=O)CN1CCN(CC(=O)O)CCN(CC(=O)O)CCN(CC(=O)O)CC1)C(=O)NCCC[C@@H]1C(=O)N[C@@H](CCCNC(=N)N)C(=O)N[C@@H](Cc2ccc3ccccc3c2)C(=O)NCC(=O)N[C@H](Cc2ccc(O)cc2)C(=O)N1C,98
18,CN1C(=O)[C@@H](Cc2ccc(O)cc2)NC(=O)CNC(=O)[C@H](Cc2ccc3ccccc3c2)NC(=O)[C@H](CCCN=C(N)N)NC(=O)[C@H]1CCCNC(=O)CCCCCCCCCCCC(=O)NCCC[C@@H]1C(=O)N[C@@H](CCCNC(N)=O)C(=O)N[C@@H](Cc2ccc3ccccc3c2)C(=O)NCC(=O)N[C@H](Cc2ccc(O)cc2)C(=O)N1C,4
